Activity and IC50 data for six compounds are collected here from ChEMBL document CHEMBL3608276, “Phenolic Compounds from the Leaves and Twigs of Osteomeles schwerinae That Inhibit Rat Lens Aldose Reductase and Vessel Dilation in Zebrafish Larvae” (J Nat Prod, 2015).

Some results are limits rather than exact numbers.

For data set [1], the species on record is Danio rerio. In words: Toxicity in zebrafish embryo up to 20 uM. The format is organism-based. As to conditions: in vivo.
Data set [2] is filed under the species Danio rerio. In words: Reduction of high glucose-induced dilation of hyaloid-retinal vessels in flk:EGFP transgenic zebrafish embryo at 20 uM treated for day 3 to 6 postfertilization measured on day 6 by stereomicroscopic analysis relative to control. The arrangement: scale not given: the % may be the effect or the level left. Format: functional. In outline: (§1)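 flk:EGFP embryos, five per well at 3 dpf in egg water with 130 mM glucose, exposed to compound 3–6 dpf. Fixed in 4% paraformaldehyde at 6 dpf, lenses with vessels isolated by 3% trypsin (0.2 M Tris-HCl pH 7.8) 80 min at 37 °C. Hyaloid vessel diameter near the optic disc measured three times per lens, 10 larvae per group, triplicate; mean ± SEM, ANOVA/Dunnett versus high-glucose group.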

The species entered for data set [3] is Danio rerio. In words: Reduction of high glucose-induced dilation of hyaloid-retinal vessel in flk:EGFP transgenic zebrafish embryo at 10 uM treated for day 3 to 6 postfertilization measured on day 6 by stereomicroscopic analysis relative to control. The format is functional. The arrangement: scale not given: the % may be the effect or the level left. In outline: as §1

For data set [4], the target named is Aldo-keto reductase family 1 member B1 (Rattus norvegicus, UniProt P07943). In words: Inhibition of Sprague-Dawley rat lense aldose reductase using DL-glyceraldehyde as substrate by spectrofluorometric analysis. An outline of the steps:
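Crude enzyme from lenses of 8-week-old Sprague–Dawley rats (100–150 g), homogenized in 135 mM Na,K-phosphate pH 7.0 with 0.5 mM PMSF and 10 mM 2-mercaptoethanol; 100000g supernatant used. Reaction in 135 mM phosphate pH 7.0, 100 mM Li2SO4, 0.03 mM NADPH, 1 mM DL-glyceraldehyde at 37 °C, NADPH-started, HCl-stopped. NADP converted with NaOH/imidazole at 60 °C 10 min; fluorescence ex 360/em 460 nm. IC50 from log-concentration regression of remaining activity; 100 μM cutoff.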

For the compound `COc1cc(O)cc(-c2ccc(O)c(O)c2)c1`, the Activity result in data set [1] was “Non-toxic”; in data set [2], 99%; in data set [3], 95%. Also, inhibition in data set [4] was half-maximal at 13.8 µM (IC50).

In the case of `COc1cc(O[C@@H]2O[C@H](CO)[C@@H](O)[C@H](O)[C@H]2O)cc(-c2ccc(O)c(O)c2)c1`, the Activity result in data set [1] is “Non-toxic”. The compound also came in with an IC50 in data set [4] of 5.6 µM.

`COc1cc(OC)cc(-c2ccc(O)c(O[C@@H]3O[C@H](CO)[C@@H](O)[C@H](O)[C@H]3O)c2)c1`: the Activity result in data set [1] was “Non-toxic”. The compound also showed an IC50 in data set [4] of 3.8 µM. The compound `COc1cc([C@H]2O[C@H](c3cc(OC)c(O)c(OC)c3)[C@@H](CO[C@@H]3O[C@@H](C)[C@H](O)[C@@H](O)[C@H]3O)[C@@H]2CO)cc(OC)c1O` registered a concentration for half-maximal inhibition (IC50) in data set [4] greater than 100 µM. Still for that read-out and setting: next, `O=C(O)CC1(CC(=O)O)CCCC1`: 28.7 µM; `COc1cc([C@H]2O[C@H](c3cc(OC)c(O)c(OC)c3)[C@@H](CO)[C@@H]2CO)cc(OC)c1O` [HUAZHONGILEXIN]: greater than 100 µM.
